From ChEMBL document CHEMBL4304743, “Discovery of ( E)- N1-(3-Fluorophenyl)- N3-(3-(2-(pyridin-2-yl)vinyl)-1 H-indazol-6-yl)malonamide (CHMFL-KIT-033) as a Novel c-KIT T670I Mutant Selective Kinase Inhibitor for Gastrointestinal Stromal Tumors (GISTs)” (J Med Chem, 2019) come the findings set out here.

A word on the AUC(0-inf): it is total exposure, with the tail of the curve extrapolated. A high value points to high exposure. The GI50 is the concentration at which growth is held to half of that of the control. For orientation: Tmax means the time at which the peak concentration occurs. What is called EC50 is the concentration needed to bring the measured effect to its halfway point. As a reminder, the Cmax is the highest concentration seen after dosing. The bioavailability is the share of a dose that reaches the circulation, judged against a reference dose that is usually intravenous. Usually IC50 stands for the midpoint of a concentration-inhibition curve. A low value points to greater potency.

Calls of active or inactive are those of the source. No cut-off for these calls is given here.

Data set [1] is described as follows: AUC (0 to infinity) in Sprague-Dawley rat at 1 mg/kg, iv measured after 2 to 720 mins by LC-tandem mass spectrometry analysis. It is filed as ADME, organism-based. Set-up: dose 1 mg/kg, route intravenous, time infinity. The note with it: in vivo. The gist of the method: (§1)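 Male Sprague-Dawley rats (190-210 g), fasted 12 h, randomized into two groups: 1 mg/kg i.v. or 10 mg/kg p.o., both formulated in 10% DMSO/90% of 5% glucose water. Blood sampled at 2-720 min (i.v.) or 5-720 min (p.o.). Plasma protein-precipitated with methanol, caffeine internal standard, LC-MS/MS. Noncompartmental analysis; triplicate, ±SD.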

The test system of data set [2] is Mast/stem cell growth factor receptor Kit (Homo sapiens), P10721 [V559G]. Put plainly: Inhibition of TEL fused c-KIT V559G mutant (unknown origin) transfected in mouse BAF3 cells assessed as growth inhibition after 72 hrs by CCK8 assay. In kind it is cell-based. A digest of the protocol:
(§2)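 Tel-c-KIT-transformed BaF3 lines (IL-3 independent) kept in RPMI 1640 with 10% FBS, 2% L-glutamine and pen/strep. Cells at 1.5 to 5 × 10^4 cells/mL mixed with graded compound and incubated 72 h at 37 °C, 5% CO2. Viability by CCK-8 absorbance at 450 nm, normalized to DMSO. GI50 from dose–response fit.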

The test system of data set [3] is Mast/stem cell growth factor receptor Kit (Homo sapiens), P10721 [A829P]. The experiment in a line: Inhibition of TEL fused c-KIT A829P mutant (unknown origin) transfected in mouse BAF3 cells assessed as growth inhibition after 72 hrs by CCK8 assay. In kind it is cell-based. A digest of the protocol:
as §2

Data set [4] in a line: Tmax in Sprague-Dawley rat at 10 mg/kg, po measured after 5 to 720 mins by LC-tandem mass spectrometry analysis. It is filed as ADME, organism-based. The note with it: in vivo. The gist of the method: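 Male Sprague–Dawley rats (190-210 g), fasted 12 h, given 1 mg/kg i.v. or 10 mg/kg p.o. in DMSO/5% glucose water (1:9). Blood sampled at 2–720 min (i.v.) or 5–720 min (p.o.). Plasma proteins precipitated with methanol using caffeine internal standard, then LC-MS/MS. Noncompartmental analysis; F = AUC0-∞ ratio corrected for dose; triplicate ±SD.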

Data set [5] has as its target T1, Mast/stem cell growth factor receptor Kit (Homo sapiens, UniProt P10721, T670I). Put plainly: Inhibition of TEL fused wild type c-KIT T670I mutant (unknown origin) transfected in mouse BaF3 cells assessed as reduction in phosphorylation at Y703 residue after 2 hrs by Western blot analysis. It is filed as cell-based. (In general: In western blotting, separated proteins are transferred to a membrane and probed.)

The target of data set [6] is Serine/threonine-protein kinase Nek1 (Homo sapiens) (UniProt Q96PY6). Put plainly: Binding affinity to wild-type human partial length NEK1 (M1 to K278 residues) expressed in bacterial expression system assessed as enzyme remaining activity at 1 uM by Kinomescan assay relative to control. A digest of the protocol:
(§3)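 KINOMEscan competition binding panel of 468 kinases and mutants, compound at 1 μM; binding reported as percent of control.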

Data set [7] deals with Mast/stem cell growth factor receptor Kit (Homo sapiens), P10721 [UNDEFINED MUTATION]. Put plainly: Inhibition of c-KIT 560 to 578 deletion/T670I double mutant in human GIST5R cells assessed as reduction in ERK phosphorylation at T202/Y204 residue at 0.1 uM to 3 uM after 1 hr by Western blot analysis. In kind it is cell-based. The gist of the method:
(§4)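 Serial compound dilutions applied for 1 h to GIST-T1, GIST-T1-T670I (CRISPR/Cas9 T670I knock-in, clone confirmed by Sanger sequencing) or GIST-5R cells in DMEM with 10% FBS. Cells then lysed and phospho-proteins detected by standard Western blotting.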

Data set [8] concerns Mast/stem cell growth factor receptor Kit (Homo sapiens), P10721 [N822K]. The experiment in a line: Inhibition of TEL fused c-KIT N822K mutant (unknown origin) transfected in mouse BAF3 cells assessed as growth inhibition after 72 hrs by CCK8 assay. In kind it is cell-based. The gist of the method: as §2
The test system of data set [9] is Mus musculus. Put plainly: Inhibition of c-KIT phosphorylation at Y719 residue in tumor of human GIST5R cells xenografted in nude mouse at 100 mg/kg, po administered as single dose and measured at 2 hrs. It is filed as functional, organism-based. A digest of the protocol:
(§5)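 Female nu/nu mice bearing subcutaneous GIST-5R xenografts (cells in Matrigel, right flank) given one oral gavage dose of 100 mg/kg in HKI suspension (0.5% methocellulose/0.4% Tween80 in ddH2O). Tumors collected over a 2 h time course; p-c-KIT, p-ERK and p-AKT assessed by Western blot; plasma drug levels monitored in parallel.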
On the technique in general: In xenograft studies the graft and the host belong to different species.

Data set [10] in a line: Cmax in Sprague-Dawley rat at 10 mg/kg, po measured after 5 to 720 mins by LC-tandem mass spectrometry analysis. More on the design: dose 10 mg/kg, route oral. It is filed as ADME, organism-based. The note with it: in vivo. A digest of the protocol: as §1
The nature of data set [11]: Antitumor activity against human GIST5R cells xenografted in nude mouse assessed as tumor growth inhibition at 100 mg/kg, po administered […] via gavage for 28 days relative to control. In kind it is functional. Conditions: 672 h, read-out: TGI. A digest of the protocol: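 Female nu/nu mice (5 weeks old) given subcutaneous right-flank GIST-5R cells in Matrigel. Dosing began at tumors of 200-400 mm3; randomized, 4 mice per group. Daily oral dosing (QD) at 25, 50 or 100 mg/kg in 0.5% methylcellulose/0.4% Tween80, or vehicle alone, for 28 days. Body weight and tumor volume, (W²×L)/2, measured daily; mean±SEM.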

A short description of data set [12]: Oral bioavailability in mouse at 10 mg/kg measured after 5 to 720 mins by LC-tandem mass spectrometry analysis. In kind it is ADME, organism-based. The note with it: in vivo.
The test system of data set [13] is Mus musculus. The experiment in a line: Inhibition of c-KIT phosphorylation at Y823 residue in tumor of human GIST5R cells xenografted in nude mouse at 100 mg/kg, po administered as single dose and measured after 2 hrs. It is filed as functional, organism-based. A digest of the protocol:
as §5

The target in data set [14] is Serine/threonine-protein kinase PAK 2 (Homo sapiens, UniProt Q13177). The experiment in a line: Binding affinity to wild-type human partial length PAK2 (P151 to R525 residues) expressed in bacterial expression system assessed as enzyme remaining activity at 1 uM by Kinomescan assay relative to control. A digest of the protocol: as §3
The subject of data set [15] is Mus musculus. Put plainly: Inhibition of c-KIT phosphorylation at Y703 residue in tumor of human GIST5R cells xenografted in nude mouse at 100 mg/kg, po administered as single dose and measured at 2 hrs. It is filed as functional, organism-based. The gist of the method: as §5
For data set [16], the target named is T1, Mast/stem cell growth factor receptor Kit. The experiment in a line: Inhibition of His-tagged c-KIT T670I mutant (544 to 935 residues) (unknown origin) expressed in baculovirus infected sf9 cells pre-incubated for 60 mins followed by ATP addition and measured after 1 hr by Z-LYTE assay.
Data set [17] relates to Mus musculus. Put plainly: Inhibition of ERK phosphorylation at T202/Y204 residue in tumor of human GIST5R cells xenografted in nude mouse at 100 mg/kg, po administered as single dose and measured after 2 hrs. It is filed as functional, organism-based. The gist of the method: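 Female nu/nu mice bearing subcutaneous GIST-5R tumors (cells in Matrigel, right flank) given one oral dose of 100 mg/kg in 0.5% methylcellulose/0.4% Tween80. Tumors collected over a 2 h time course. p-c-KIT, p-ERK and p-AKT measured alongside plasma drug levels.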

The subject of data set [18] is Mast/stem cell growth factor receptor Kit (Homo sapiens), P10721 [UNDEFINED MUTATION]. The experiment in a line: Inhibition of c-KIT 560 to 578 deletion mutant in human GISTT1 cells assessed as reduction in c-KIT autophosphorylation at Y719 residue at 0.1 uM to 3 uM after 1 hr by Western blot analysis. It is filed as cell-based. A digest of the protocol: as §4

T1 sequence (P10721 26-976 T670I limits assumed): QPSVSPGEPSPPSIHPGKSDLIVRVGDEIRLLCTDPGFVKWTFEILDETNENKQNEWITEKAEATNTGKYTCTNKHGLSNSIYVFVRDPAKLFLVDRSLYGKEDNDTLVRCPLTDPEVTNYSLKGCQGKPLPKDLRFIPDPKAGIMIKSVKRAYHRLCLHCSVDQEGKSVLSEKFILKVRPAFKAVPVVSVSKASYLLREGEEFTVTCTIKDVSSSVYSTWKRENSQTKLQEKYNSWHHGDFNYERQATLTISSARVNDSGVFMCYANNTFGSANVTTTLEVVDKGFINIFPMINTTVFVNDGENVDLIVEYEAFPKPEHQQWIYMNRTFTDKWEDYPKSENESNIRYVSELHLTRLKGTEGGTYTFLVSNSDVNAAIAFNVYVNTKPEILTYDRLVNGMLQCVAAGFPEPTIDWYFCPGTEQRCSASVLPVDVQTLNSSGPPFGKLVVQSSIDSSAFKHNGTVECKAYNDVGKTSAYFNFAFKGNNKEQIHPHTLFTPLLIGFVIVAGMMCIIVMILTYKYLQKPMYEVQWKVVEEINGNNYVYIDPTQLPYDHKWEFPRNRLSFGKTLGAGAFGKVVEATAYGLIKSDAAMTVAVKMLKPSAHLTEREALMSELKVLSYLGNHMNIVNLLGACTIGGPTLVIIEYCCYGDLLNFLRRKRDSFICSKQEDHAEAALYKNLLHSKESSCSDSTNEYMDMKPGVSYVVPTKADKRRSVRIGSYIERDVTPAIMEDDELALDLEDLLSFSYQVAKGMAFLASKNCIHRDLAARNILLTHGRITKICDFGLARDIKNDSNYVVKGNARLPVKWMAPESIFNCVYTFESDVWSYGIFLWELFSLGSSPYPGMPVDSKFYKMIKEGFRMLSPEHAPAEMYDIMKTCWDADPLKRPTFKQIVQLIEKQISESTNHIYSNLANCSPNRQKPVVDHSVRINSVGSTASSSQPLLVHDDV
Sequence of Mast/stem cell growth factor receptor Kit (Homo sapiens), P10721 [UNDEFINED MUTATION] (P10721 whole entry, looked up, stated change not applied): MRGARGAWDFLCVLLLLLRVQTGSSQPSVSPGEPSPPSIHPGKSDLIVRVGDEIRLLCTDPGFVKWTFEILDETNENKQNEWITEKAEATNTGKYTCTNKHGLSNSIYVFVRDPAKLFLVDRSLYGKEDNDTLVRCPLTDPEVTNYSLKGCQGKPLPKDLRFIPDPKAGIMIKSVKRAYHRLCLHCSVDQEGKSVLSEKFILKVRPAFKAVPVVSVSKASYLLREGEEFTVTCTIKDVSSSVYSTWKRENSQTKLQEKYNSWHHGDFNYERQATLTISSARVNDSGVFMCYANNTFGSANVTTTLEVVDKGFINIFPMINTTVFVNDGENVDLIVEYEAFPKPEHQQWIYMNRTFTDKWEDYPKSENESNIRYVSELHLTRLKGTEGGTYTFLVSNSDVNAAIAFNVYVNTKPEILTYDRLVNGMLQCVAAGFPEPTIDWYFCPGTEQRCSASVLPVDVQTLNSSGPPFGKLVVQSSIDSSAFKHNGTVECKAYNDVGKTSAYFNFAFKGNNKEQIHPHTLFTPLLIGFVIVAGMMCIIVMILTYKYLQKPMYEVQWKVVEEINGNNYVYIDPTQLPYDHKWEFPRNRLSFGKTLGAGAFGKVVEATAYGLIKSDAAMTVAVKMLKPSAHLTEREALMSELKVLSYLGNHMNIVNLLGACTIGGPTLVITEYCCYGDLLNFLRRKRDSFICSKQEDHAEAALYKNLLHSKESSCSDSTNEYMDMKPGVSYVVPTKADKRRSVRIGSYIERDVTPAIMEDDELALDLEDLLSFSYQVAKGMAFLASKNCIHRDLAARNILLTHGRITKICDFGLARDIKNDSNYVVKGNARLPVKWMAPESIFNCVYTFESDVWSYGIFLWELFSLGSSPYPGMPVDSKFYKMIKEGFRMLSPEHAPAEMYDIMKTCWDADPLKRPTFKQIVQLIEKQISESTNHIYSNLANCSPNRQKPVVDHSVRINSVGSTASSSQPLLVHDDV
Sequence of Serine/threonine-protein kinase Nek1 (Homo sapiens) (Q96PY6 whole entry, the tested form may be a part): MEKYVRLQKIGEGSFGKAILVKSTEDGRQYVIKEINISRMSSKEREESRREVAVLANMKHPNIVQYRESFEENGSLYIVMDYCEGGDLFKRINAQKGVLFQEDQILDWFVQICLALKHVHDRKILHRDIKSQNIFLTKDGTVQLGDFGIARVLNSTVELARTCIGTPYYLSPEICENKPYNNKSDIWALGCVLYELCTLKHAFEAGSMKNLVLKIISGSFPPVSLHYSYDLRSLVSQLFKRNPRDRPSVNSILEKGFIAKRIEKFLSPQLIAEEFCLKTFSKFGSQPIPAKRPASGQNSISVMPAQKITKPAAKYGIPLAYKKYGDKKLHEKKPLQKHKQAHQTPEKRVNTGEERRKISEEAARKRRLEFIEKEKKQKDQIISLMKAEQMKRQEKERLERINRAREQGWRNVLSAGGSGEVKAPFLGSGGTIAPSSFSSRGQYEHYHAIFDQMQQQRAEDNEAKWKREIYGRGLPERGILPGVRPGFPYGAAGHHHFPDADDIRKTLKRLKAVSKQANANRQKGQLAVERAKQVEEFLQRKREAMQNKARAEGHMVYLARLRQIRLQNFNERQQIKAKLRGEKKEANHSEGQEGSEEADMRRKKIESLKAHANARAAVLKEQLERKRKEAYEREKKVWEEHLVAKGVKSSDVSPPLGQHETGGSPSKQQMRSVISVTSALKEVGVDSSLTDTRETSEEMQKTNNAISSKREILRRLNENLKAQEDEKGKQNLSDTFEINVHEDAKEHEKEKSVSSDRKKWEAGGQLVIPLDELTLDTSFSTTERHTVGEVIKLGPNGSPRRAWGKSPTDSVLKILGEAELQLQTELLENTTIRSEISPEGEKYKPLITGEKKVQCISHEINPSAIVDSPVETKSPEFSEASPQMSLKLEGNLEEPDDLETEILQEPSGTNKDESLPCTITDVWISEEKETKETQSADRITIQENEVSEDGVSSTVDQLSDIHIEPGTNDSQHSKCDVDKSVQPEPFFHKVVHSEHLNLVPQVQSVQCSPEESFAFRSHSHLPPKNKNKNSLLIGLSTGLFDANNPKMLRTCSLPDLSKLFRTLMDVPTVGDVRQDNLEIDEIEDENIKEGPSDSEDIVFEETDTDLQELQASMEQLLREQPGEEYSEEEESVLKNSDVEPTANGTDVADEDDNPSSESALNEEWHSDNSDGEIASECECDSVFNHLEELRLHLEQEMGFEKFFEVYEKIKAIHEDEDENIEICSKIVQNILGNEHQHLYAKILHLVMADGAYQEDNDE
Sequence of Mast/stem cell growth factor receptor Kit (Homo sapiens), P10721 [A829P] (P10721 whole entry A829P, the tested form may be a part): as the sequence (P10721 whole entry, looked up, stated change not applied) above, with A829P counted along it
Sequence of Mast/stem cell growth factor receptor Kit (Homo sapiens), P10721 [N822K] (P10721 whole entry N822K, the tested form may be a part): as the sequence (P10721 whole entry, looked up, stated change not applied) above, with N822K counted along it
Sequence of Serine/threonine-protein kinase PAK 2 (Q13177 whole entry, the tested form may be a part): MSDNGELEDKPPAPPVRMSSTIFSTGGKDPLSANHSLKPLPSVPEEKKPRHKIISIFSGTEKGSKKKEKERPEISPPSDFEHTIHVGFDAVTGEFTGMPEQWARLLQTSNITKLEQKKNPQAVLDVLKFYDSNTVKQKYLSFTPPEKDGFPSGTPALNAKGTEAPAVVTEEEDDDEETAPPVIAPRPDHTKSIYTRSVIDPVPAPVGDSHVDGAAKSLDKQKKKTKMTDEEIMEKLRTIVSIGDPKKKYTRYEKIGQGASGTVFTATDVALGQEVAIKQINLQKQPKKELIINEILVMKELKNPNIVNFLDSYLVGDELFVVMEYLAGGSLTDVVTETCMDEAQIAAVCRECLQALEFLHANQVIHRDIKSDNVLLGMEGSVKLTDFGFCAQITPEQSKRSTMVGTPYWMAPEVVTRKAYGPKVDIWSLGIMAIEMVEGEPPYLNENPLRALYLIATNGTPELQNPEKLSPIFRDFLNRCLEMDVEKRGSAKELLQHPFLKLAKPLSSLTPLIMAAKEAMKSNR
Sequence of Mast/stem cell growth factor receptor Kit (Homo sapiens), P10721 [V559G] (P10721 whole entry V559G, the tested form may be a part): as the sequence (P10721 whole entry, looked up, stated change not applied) above, with V559G counted along it

For `O=C(CC(=O)Nc1ccc2c(/C=C/c3ccccn3)n[nH]c2c1)Nc1cccc(F)c1`, in data set [1], the AUC(0-inf) stood at 307 ng·h/mL. Also, the GI50 in data set [2] amounted to 26 nM; in [3], 6000 nM; in data set [8] it was 6060 nM. Further, in data set [4], the Tmax came out at 1.7 h. In addition, the 50% effective concentration (EC50) in data set [5] is 77 nM. The Activity in data set [6] was found to be 0%; in data set [14], 0.1%. In addition, the inhibition entry (in data set [7]; with Mus musculus [9]; with Mus musculus [15]; in data set [18]) was “Active” in each case. Moreover, the Cmax in data set [10] is 97.1 ng/mL. Also, the inhibition in vivo at 100 mg/kg in data set [11] amounted to 83%. The compound further gave a bioavailability in data set [12] of 16.4%. The inhibition entry in the data set with Mus musculus [13] and in the data set on Mus musculus [17] was “inactive” throughout. This compound had an IC50 in data set [16] of 45 nM.
